Experimental data: ChEMBL document CHEMBL4000168, “Carthorquinosides A and B, Quinochalcone C-Glycosides with Diverse Dimeric Skeletons from Carthamus tinctorius” (J Nat Prod, 2016)
Calls of active or inactive are those of the source. The rule behind the calls is not given here.

Experiments:
HUVEC [1] = experiment: Antiinflammatory activity in HUVEC assessed as downregulation of LPS-induced IL6 mRNA expression at 0.8 to 100 uM by qRT-PCR method; type: functional, cell-based; conditions: Homo sapiens
Procedure, shortened: (§1)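 HUVEC cells grown in DMEM with 10% FBS, streptomycin and penicillin, at 37 °C in humidified 5% CO2. Drug groups received 0.8, 4, 20 or 100 μM drug plus 10 μg/mL LPS. Model group got medium plus LPS, controls got medium only, n = 3 per group. Cells harvested after varying times for cytokine mRNA measurement. Mean ± SD of three independent experiments.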

HUVEC [2] = experiment: Antiinflammatory activity in HUVEC assessed as downregulation of LPS-induced IL1 mRNA expression at 0.8 to 100 uM by qRT-PCR method; type: functional, cell-based; conditions: Homo sapiens; procedure, shortened: as §1
HUVEC [3] = experiment: Antiinflammatory activity in LPS stimulated HUVEC assessed as upregulation of IL10 mRNA expression at 0.8 to 100 uM by qRT-PCR method; type: functional, cell-based; conditions: Homo sapiens; procedure, shortened: as §1
HUVEC [4] = experiment: Antiinflammatory activity in HUVEC assessed as downregulation of LPS-induced IFN-gamma mRNA expression at 0.8 to 100 uM by qRT-PCR method; type: functional, cell-based; conditions: Homo sapiens; procedure, shortened: as §1
Bos taurus = organism: Bos taurus; experiment: Inhibition of calf thymus topoisomerase 1 assessed as decrease in relaxation of supercoiled pBR322 DNA at 100 uM after 30 mins by agarose gel electrophoresis
Procedure, shortened: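 Calf-thymus topoisomerase I relaxation of negatively supercoiled pBR322. Supercoiled and relaxed DNA bands resolved. Test concentration 100 μM. Hydroxycamptothecine served as positive control.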

HeLa = experiment: Cytotoxicity against human HeLa cells after 72 hrs by MTT assay
HepG2 = experiment: Cytotoxicity against human HepG2 cells after 72 hrs by MTT assay; conditions: HepG2, 72 h
A549 = experiment: Cytotoxicity against human A549 cells after 72 hrs by MTT assay; conditions: A549, 72 h
K562 = experiment: Cytotoxicity against human K562 cells after 72 hrs by MTT assay; conditions: K562, 72 h
HCT-116 = experiment: Cytotoxicity against human HCT116 cells after 72 hrs by MTT assay; conditions: HCT-116, 72 h

Structure (SMILES)	Activity (HUVEC [1])	Activity (HUVEC [2])	Activity (HUVEC [3])	Activity (HUVEC [4])	inhibition (Bos taurus)	IC50 (HeLa) [µM]	IC50 (HepG2) [µM]	IC50 (A549) [µM]	IC50 (K562) [µM]	IC50 (HCT-116) [µM]
O=C(/C=C/c1ccc(O)cc1)C1=C(O)C(Cc2c(O)c(O[C@@H]3O[C@H](CO)[C@@H](O)[C@H](O)[C@H]3O)c(O)c3c(=O)c(O[C@@H]4O[C@H](CO)[C@@H](O)[C@H](O)[C@H]4O)c(-c4ccc(O)cc4)oc23)=C(O)[C@@](O)(C2O[C@H](CO)[C@@H](O)[C@H](O)[C@H]2O)C1=O (stereo partly drawn)	Active	Active	Dose-dependent effect							
O=C(/C=C/c1ccc(O)cc1)C1=C(O)C(C2C3=C(O)[C@@](O)(C4O[C@H](CO)[C@@H](O)[C@H](O)[C@H]4O)C(=O)C(C(=O)/C=C/c4ccc(O)cc4)=C3O[C@@H]2[C@@H](O)[C@H](O)[C@H](O)CO)=C(O)[C@@](O)(C2O[C@H](CO)[C@@H](O)[C@H](O)[C@H]2O)C1=O (stereo partly drawn)	Dose-dependent effect	Dose-dependent effect	Dose-dependent effect	Dose-dependent effect	Active					
CC(=O)O[C@H]1C(=O)[C@@]2(C)[C@H]([C@H](OC(=O)c3ccccc3)[C@]3(O)C[C@H](OC(=O)[C@H](O)[C@@H](NC(=O)c4ccccc4)c4ccccc4)C(C)=C1C3(C)C)[C@]1(OC(C)=O)CO[C@@H]1C[C@@H]2O [PACLITAXEL]						1.7	6.7	5.5	2.7	3.3
